Assay outcomes deposited in PubChem by The Scripps Research Institute Molecular Screening Center.
An excerpt weighted towards active compounds, which were near 2.6% of everything screened.
PRMT1 FP inh: inhibitors of human PRMT1 | Q99873 | 370,000 compounds, 1.3% hits | recombinant PRMT1, activity-based probe fluorescence polarization | inhibition, % at 2.79 µM;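 active means inhibition above about 21% made by adding two undisclosed values, limit read from the data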
Target sequence (Q99873 whole entry, looked up): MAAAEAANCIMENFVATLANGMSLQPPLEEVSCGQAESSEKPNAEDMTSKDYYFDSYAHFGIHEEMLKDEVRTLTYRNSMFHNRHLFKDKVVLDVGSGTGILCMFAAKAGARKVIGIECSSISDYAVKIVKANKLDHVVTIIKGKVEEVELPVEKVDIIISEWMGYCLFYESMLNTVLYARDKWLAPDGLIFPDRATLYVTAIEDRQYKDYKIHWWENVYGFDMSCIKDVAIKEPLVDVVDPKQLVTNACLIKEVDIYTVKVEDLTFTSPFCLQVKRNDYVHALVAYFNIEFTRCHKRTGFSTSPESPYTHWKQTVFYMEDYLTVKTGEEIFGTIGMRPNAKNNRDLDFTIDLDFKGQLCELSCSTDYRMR
HTRA1 inh: blocks human HTRA1 serine peptidase | 340,000 compounds, 0.5% hits | recombinant HTRA1, FP-rhodamine activity-based probe, fluorescence polarization | Q92743 | inhibition, % at 5.96 µM; in the data active means inhibition above about 36%;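 further: 0% = enzyme with DMSO and 100% = wells lacking enzyme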
TCR CD3 inh: blocks the human TCR-CD3 interaction | AID 651800 | inhibition, % at 9.4 µM | TAMRA-labeled TCR probe fluorescence, biochemical | 360,000 compounds, 0.37% hits;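 further: recombinant mutant TCR 2C K166C tagged with TAMRA read by polarization; 0% = receptor in buffer alone and 100% = receptor with positive control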
SIAE primary: human SIAE inhibition, primary screen | SIAE FP-Rh probe binding, fluorescence polarization | inhibition, % at 9.66 µM | 370,000 compounds, 0.69% hits;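 active means inhibition above a cutoff: mean of compounds within the control limits plus 3 SD of those, cut at about 17% in these data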;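 further: 0% = plate median of compound wells and 100% = probe without SIAE protein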
ABHD4 inh: inhibitors of mouse ABHD4; purified mABHD4, FP-Rh probe fluorescence polarization; inhibition, % at 8.92 µM; 370,000 compounds, 0.54% hits; AID 720543;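 active means inhibition exceeding the mean over every tested compound plus 3 SD, cut at about 30% in these data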;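 further: 0% = plate median of compound wells and 100% = S159A mutant with DMSO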
Target sequence (Q8VD66 whole entry, looked up): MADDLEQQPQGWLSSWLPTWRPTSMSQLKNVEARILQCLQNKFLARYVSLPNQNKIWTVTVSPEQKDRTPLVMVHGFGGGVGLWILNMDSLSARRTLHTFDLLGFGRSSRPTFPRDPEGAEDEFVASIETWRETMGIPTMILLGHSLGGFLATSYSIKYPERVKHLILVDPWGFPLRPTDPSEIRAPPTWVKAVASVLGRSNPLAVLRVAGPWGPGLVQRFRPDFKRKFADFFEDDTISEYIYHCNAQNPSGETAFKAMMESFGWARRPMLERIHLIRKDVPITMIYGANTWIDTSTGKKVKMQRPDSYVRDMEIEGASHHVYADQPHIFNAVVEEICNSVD
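Assay system: wild-type mouse ABHD4 protein; compound: single nominal dose of 8.92 µM, 0.89% DMSO final; schedule: 45 min + 60 min at 25 °C; measured by: FP readout, ex 525 nm / em 598 nm; evaluation: % inhibition of FP-Rh probe binding versus controls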
BSA probe FL: interferes with TAMRA-BSA probe, flagging TCR-CD3 hits. inhibition, % at 9.4 µM. 1,200 compounds, 10% hits. shares compounds with TCR CD3 inh. AID 652035. TAMRA-labeled BSA probe fluorescence counterscreen; in the data active means inhibition above about 23%;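 further: 0% = buffer low control and 100% = reference high control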
TCR-CD3 inh conf: TCR-CD3 interaction inhibition, confirmation. shares compounds with TCR CD3 inh. TAMRA-labeled TCR probe fluorescence binding assay. inhibition, % at 9.4 µM. 1,200 compounds, 48% hits. AID 652036
PRMT1 confirm: PRMT1 (human) inhibition, FP confirmation; recombinant His-PRMT1, activity-based probe fluorescence polarization; shares compounds with PRMT1 FP inh; inhibition, % at 2.79 µM; 3,300 compounds, 42% hits;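 active means mean inhibition across replicates above the hit cutoff derived for the earlier primary screen, cut at about 22% in these data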
ABHD4 confirm: confirmation of mouse ABHD4 inhibitors | shares compounds with ABHD4 inh | purified mABHD4, FP-Rh probe fluorescence polarization | inhibition, % at 8.92 µM | 1,800 compounds, 55% hits | AID 720658;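 active means mean inhibition across replicates above the hit cutoff set in the primary screen, cut at about 30% in these data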;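 further: 0% = wild-type ABHD4 with DMSO and 100% = catalytically dead S159A mutant with DMSO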
The depositor's hits bear a star; nt = no result given; ! = repeats disagree. Unless noted, no stated cut-off is given here; in the data, active means inhibition above about 19%; inactive means the rest.

SMILES | PRMT1 FP inh | HTRA1 inh | TCR CD3 inh | SIAE primary | ABHD4 inh | BSA probe FL | TCR-CD3 inh conf | ABHD4 confirm | others
O=C1C(=Cc2cn(-c3ccccc3)nc2-c2ccc(OCc3ccccc3)cc2)SC(=S)N1CCS(=O)(=O)O | 42.6* | nt | 25.9* | -96.5 | -106.2 | 1.2 | 19.5* | nt | PRMT1 confirm=4.9
NC1=NC(=O)/C(=C\c2ccco2)S1 | 63.3* | 17.9 | 23.2* | 12.6 | 31.0* | -5.3 | 16.6 | 12.2
CCCCCC[C@H](CN(CCCC)S(C)(=O)=O)c1ccccc1 | -1.4 | nt | nt | 5.8 | -1.4 | nt | nt | nt
COC(=O)c1cc(-c2ccc(OC)c(OC)c2)c(=O)n2c1CCC2 | 4.2 | nt | nt | -8.6 | -0.6 | nt | nt | nt
O=C(O)CCCCCn1c(SCC(=O)c2ccc(O)c(O)c2)nc2ccsc2c1=O | 23.7* | 9.3 | 24.8* | 13.5 | 34.3* | -6.4 | 25.1* | 35.6*
COC(=O)[C@]12CCCCC=C1N(Cc1ccc(OC)cc1)C(=O)[C@@H]2CC(=O)NCCC(C)C | -3.0 | nt | nt | 1.8 | -2.3 | nt | nt | nt
Cc1ccc(CN2CCCCC(NC(=O)Nc3ccccc3-c3ccccc3)C2=O)cc1 (stereo not given) | -4.4 | nt | nt | 3.6 | -7.8 | nt | nt | nt
NN1C(=O)/C(=C\c2ccco2)SC1=S | 43.2* | nt | 20.4* | 10.9 | 41.5* | -0.1 | 5.9 | 0.8
CN(CCC#N)C(=O)COC(=O)c1c2c(nc3ccccc13)/C(=C/c1ccco1)CC2 | 40.7* | 19.1 | 51.8* | 20.1* | 41.6* | -14.1 | 31.7* | nt | PRMT1 confirm=29.1*
CCOC(=O)c1[nH]c2ccc(C)cc2c1NC(=O)CN1CCCCC1 | 0.4 | -1.2 | -2.1 | 2.2 | 0.6 | nt | nt | nt
O=C(NCCc1ccccc1)OCc1cn(-c2ccc(F)c(F)c2)nn1 | -6.6 | nt | nt | -5.1 | -6.3 | nt | nt | nt
COCCCNC(=O)CC[C@H]1O[C@@H](n2cnc3c(NC(=O)c4ccccc4)ncnc32)[C@H](O)[C@@H]1O | -2.3 | nt | 2.9 | 2.0 | 8.4 | nt | nt | nt
O=C1/C(=C/c2ccco2)SC(=S)N1c1cccnc1 | 46.1* | 21.4 | 28.3* | -1.7 | 31.4* | -7.7 | 22.7* | 6.5 | PRMT1 confirm=19.9
Oc1ccccc1/C=N/c1c(-c2ccco2)nc2ccccn12 | 26.9* | 29.5 | 19.7* | 15.1 | 52.3* | 0.9 | 4.1 | 3.6 | PRMT1 confirm=5.8
O=C(N/N=C/c1cc([N+](=O)[O-])ccc1O)c1cccc2cc[nH]c12 | 1.4 | 21.9 | 20.0* | 4.9 | 8.3 | -8.1 | 18.7 | nt
CCCN1CCCCC(NC(=O)c2ccc3ccccc3c2)C1=O (stereo not given) | -3.5 | nt | -0.5 | -7.5 | 5.2 | nt | nt | nt
O=C(CN(c1cccc(Br)c1)S(=O)(=O)c1ccccc1)N/N=C/c1cc([N+](=O)[O-])ccc1O | -2.3 | nt | 29.6* | 15.1 | 3.7 | -15.9 | 28.1* | nt
COC(=O)[C@]12C[C@H](CC(=O)NCc3ccccc3)C(=O)N(Cc3ccco3)C1=C[C@H](COCc1ccccc1)O[C@@H]2C | -2.0 | nt | nt | -8.9 | -3.4 | nt | nt | nt
CNC(=S)N/N=C/c1cc(Br)cc(Br)c1O | -0.8 | 34.4 | 40.4* | 6.7 | 30.7* | -12.1 | 36.2* | 27.4
Cc1ccccc1C(=O)N(C)[C@H]1C[C@H]2c3[nH]c4c(-c5ccc6c(c5)OCO6)cccc4c3CCN2C[C@H]1[C@H](C)O | -2.4 | nt | nt | -3.4 | -2.3 | nt | nt | nt
CCN=C1S/C(=C\c2cn(C(C)=O)nc2-c2ccccc2)C(=O)N1CC | -2.5 | -33.1 | 5.0 | -8.0 | -3.7 | nt | nt | nt
O=C(NCCc1ccccc1)c1ccc(S(=O)(=O)N2CCCCC2)cc1 | 1.2 | 4.8 | 6.1 | 2.2 | 4.5 | nt | nt | nt
C=CCc1cccc(CNc2nc3ccccc3n2CC)c1O | -1.0 | -5.3 | 2.0 | 8.3 | 5.8 | nt | nt | nt
CCC(C)Sc1cccc(-c2nc3cc(C)ccn3c2NC2CCCCC2)c1 (stereo not given) | 0.3 | -7.6 | 24.6*! | 4.3 | 39.2* | -4.5 | -0.8 | 52.4*
Cc1ccc(-c2nnc(Sc3nc4ccccc4o3)c3ccccc23)cc1 | -0.8 | -17.1 | 7.0 | 3.4 | -1.9 | nt | nt | nt
SMILES | PRMT1 FP inh | HTRA1 inh | TCR CD3 inh | SIAE primary | ABHD4 inh | BSA probe FL | TCR-CD3 inh conf | ABHD4 confirm | others
COC(=O)[C@]12C[C@H](CC(=O)N3CCCC3)C(=O)N(Cc3ccccc3)C1=C[C@H](COCc1ccccc1)O[C@@H]2C | 1.1 | nt | nt | 0.8 | 6.0 | nt | nt | nt
COc1cc(/C=C(\C(=O)O)c2ccc(S(=O)(=O)N3CCCC3)s2)cc(OC)c1 | 3.9 | -3.0 | -2.4 | 2.4 | 10.5 | nt | nt | nt
Nc1ccc2nc3c(=O)n(C4CCCCC4)c(=O)[nH]c3nc2c1 | 145.2* | 30.6 | 24.0* | 10.5 | 42.8* | 28.3* | 26.9* | 40.5* | PRMT1 confirm=132.5*
C/C(=N\NC(=O)c1ccccc1O)C1C(=O)c2ccccc2C1=O | 0.9 | 30.3 | 33.1* | 8.8 | 45.7* | -17.1 | 41.7* | 63.8*
O=C1NC(=O)C2(N1)C(=O)c1cccc3cccc2c13 (stereo not given) | 139.2* | 23.0 | 60.8* | 5.2 | 77.6* | 37.2* | 31.1* | 16.5 | PRMT1 confirm=72.2*
N#Cc1ccc(CC(=O)c2ccccc2)[nH]c1=O | 29.1* | 27.7 | 59.8* | 7.1 | 42.9* | 16.5 | 8.6 | nt | PRMT1 confirm=0.3
Cc1ccccc1CN1CCN(C(=O)[C@H]2O[C@@H](n3ccc(=O)[nH]c3=O)[C@H](O)[C@@H]2O)CC1 | -1.6 | nt | -8.9 | 1.9 | -1.4 | nt | nt | nt
CC12CCC(C(=O)N(CSC(=S)N/N=C\c3ccccc3O)C1=O)C2(C)C (stereo not given) | 24.8* | 26.2 | 31.5* | 2.9 | 19.8 | -9.7 | 20.1* | nt | PRMT1 confirm=2.9
Nn1c(SCc2ccc([N+](=O)[O-])cc2)nnc1-c1cc(-c2ccccc2)n[nH]1 | 7.1 | nt | nt | -5.6 | -23.4 | nt | nt | nt
CC1(OC(=O)C2CCCC2)C(=O)C=C2C=C(c3ccsc3)N(C3CC3)C=C2C1=O (stereo not given) | 6.5 | 19.5 | -3.0 | 11.4 | 12.4 | nt | nt | nt
CN(C)c1ccc(O)c2c1CC1CC3[C@@H](N(C)C)C(=O)C(C(N)=O)=C(O)[C@]3(O)C(=O)C1=C2O (stereo not given in full) | 31.3* | 29.2 | 45.9* | 25.0* | 76.9* | -7.0 | 27.3* | 44.0*
COc1cc(OC)c2cc(C(=O)N/N=C/c3cccc(OC)c3O)[nH]c2c1 | -2.7 | 15.0 | 23.5* | 11.7 | 31.6* | -10.8 | 6.5 | 58.0*
Oc1ccc(/C=N/NC(=S)Nc2cccnc2)c(O)c1O | 67.0* | 36.1 | 82.7* | 53.1* | 41.1* | -12.3 | 55.8* | 68.0* | PRMT1 confirm=88.0*
Cc1nn(C)cc1NC(=O)C[C@H]1CC[C@H]2[C@@H](COc3ccc(NC(=O)Nc4ccccc4)cc3C(=O)N2C)O1 | -3.4 | nt | nt | -0.4 | 10.1 | nt | nt | nt
